Assay [1] has as its target Cyclin-dependent kinase-like 2 (Homo sapiens) (UniProt Q92772). The assay is described as follows: Inhibition of CDKL2 (unknown origin) at 1 uM by Ambit Kinomescan binding assay relative to control; values are per cent of control.
Assay [2] has as its target Ribosomal protein S6 kinase alpha-1 (Homo sapiens) (UniProt Q15418). Briefly: Inhibition of RSK1 domain2 Lys2 labeling site in human A-375 cells at 0.05 uM by KiNativ Profiling analysis relative to control. The assay is classed as cell-based.
Assay [3] deals with Serine/threonine-protein kinase PAK 4 (Homo sapiens) (UniProt O96013). The assay is described as follows: Inhibition of PAK4 (unknown origin) at 1 uM by Ambit Kinomescan binding assay relative to control; values are per cent of control.
The subject of assay [4] is Fibroblast growth factor receptor 3 (Homo sapiens), P22607 [G697C]. Briefly: Inhibition of FGFR3 G697C mutant (unknown origin) at 1 uM by Ambit Kinomescan binding assay relative to control; values are per cent of control.
Assay [5] addresses MAP/microtubule affinity-regulating kinase 4 (Homo sapiens) (UniProt Q96L34). Briefly: Inhibition of MARK4 (unknown origin) at 1 uM by Ambit Kinomescan binding assay relative to control.
The target of assay [6] is Cytoplasmic tyrosine-protein kinase BMX (Homo sapiens) (UniProt P51813). Briefly: Inhibition of BMX (unknown origin) at 1 uM by Ambit Kinomescan binding assay relative to control; values are per cent of control.
Assay [7] addresses Rho-associated protein kinase 1 (Homo sapiens) (UniProt Q13464). Briefly: Inhibition of ROCK1 Lys2 labeling site in human A-375 cells at 0.5 uM by KiNativ Profiling analysis relative to control. The assay is classed as cell-based. Put shortly: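 Live A375 melanoma cells were treated with compound at 5 or 0.5 μM, then lysed. Lysates were labeled with a lysine-reactive ATP or ADP-biotin probe. Read-out was the compound's protection of kinase labeling sites from probe labeling (KiNativ).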

In assay [8] the target is Tyrosine-protein kinase Yes (Homo sapiens) (UniProt P07947). The assay is described as follows: Inhibition of YES ACT labeling site in human Huh-7 cells at 10 uM by KiNativ Profiling analysis relative to control. The assay is classed as cell-based.
Assay [9] concerns the target T1, Myotonin-protein kinase (Homo sapiens) (UniProt Q09013).
T1 sequence (whole entry): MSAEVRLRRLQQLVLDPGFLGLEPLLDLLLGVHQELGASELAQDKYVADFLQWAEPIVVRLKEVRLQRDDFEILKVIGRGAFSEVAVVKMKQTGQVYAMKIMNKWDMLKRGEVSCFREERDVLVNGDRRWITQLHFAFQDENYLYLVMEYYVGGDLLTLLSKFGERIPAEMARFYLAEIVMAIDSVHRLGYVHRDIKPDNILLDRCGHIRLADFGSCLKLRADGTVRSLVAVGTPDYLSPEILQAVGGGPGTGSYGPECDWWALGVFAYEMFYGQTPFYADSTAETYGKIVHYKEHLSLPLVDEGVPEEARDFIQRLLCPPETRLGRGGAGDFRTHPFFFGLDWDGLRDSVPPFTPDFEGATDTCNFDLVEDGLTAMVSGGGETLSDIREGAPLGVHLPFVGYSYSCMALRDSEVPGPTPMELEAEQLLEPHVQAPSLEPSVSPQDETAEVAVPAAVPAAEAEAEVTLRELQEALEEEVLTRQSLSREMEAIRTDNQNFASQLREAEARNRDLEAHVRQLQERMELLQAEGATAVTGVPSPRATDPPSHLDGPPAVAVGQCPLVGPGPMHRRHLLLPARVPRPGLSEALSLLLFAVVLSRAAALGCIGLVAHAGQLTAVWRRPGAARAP
The assay is described as follows: Inhibition of DMPK1 K2 labeling site in human Huh-7 cells at 1 uM by KiNativ Profiling analysis relative to control. The class given is cell-based.

Assay [10] has as its target T2, Mitogen-activated protein kinase kinase kinase kinase 2 (Homo sapiens) (UniProt Q12851).
T2 sequence (whole entry): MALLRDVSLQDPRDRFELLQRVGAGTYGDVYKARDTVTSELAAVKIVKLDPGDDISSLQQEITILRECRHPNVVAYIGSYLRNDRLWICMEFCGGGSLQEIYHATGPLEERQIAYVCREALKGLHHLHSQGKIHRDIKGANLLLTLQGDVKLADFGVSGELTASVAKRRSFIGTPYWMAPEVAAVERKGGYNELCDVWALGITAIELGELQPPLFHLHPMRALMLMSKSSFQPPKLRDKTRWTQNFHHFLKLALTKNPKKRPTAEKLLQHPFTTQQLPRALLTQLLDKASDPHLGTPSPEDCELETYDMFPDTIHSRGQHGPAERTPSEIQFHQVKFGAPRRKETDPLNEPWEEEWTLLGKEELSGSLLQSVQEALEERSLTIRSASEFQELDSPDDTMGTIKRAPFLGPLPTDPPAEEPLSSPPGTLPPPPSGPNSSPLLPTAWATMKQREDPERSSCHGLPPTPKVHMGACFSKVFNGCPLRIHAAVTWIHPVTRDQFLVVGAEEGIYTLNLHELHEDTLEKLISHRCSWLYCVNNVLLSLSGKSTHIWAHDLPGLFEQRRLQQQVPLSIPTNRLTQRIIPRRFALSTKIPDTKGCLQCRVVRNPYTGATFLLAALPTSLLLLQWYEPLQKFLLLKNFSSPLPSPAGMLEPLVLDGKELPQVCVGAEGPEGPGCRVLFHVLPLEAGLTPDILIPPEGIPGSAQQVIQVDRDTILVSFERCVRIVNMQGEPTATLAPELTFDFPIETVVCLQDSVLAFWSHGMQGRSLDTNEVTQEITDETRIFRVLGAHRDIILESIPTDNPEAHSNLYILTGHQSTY
The assay is described as follows: Inhibition of MAP4K2 (GCK) Lys1 labeling site in human A-375 cells at 0.5 uM by KiNativ Profiling analysis relative to control. The class given is cell-based.

Assay [11] concerns the target Serine/threonine-protein kinase 32B (Homo sapiens) (UniProt Q9NY57). Briefly: Inhibition of YANK2 (unknown origin) at 10 uM by Ambit Kinomescan binding assay.
The target in assay [12] is LIM domain kinase 2 (Homo sapiens) (UniProt P53671). The assay is described as follows: Inhibition of LIMK2 (unknown origin) at 10 uM by Ambit Kinomescan binding assay.
Assay [13] has as its target Calcium/calmodulin-dependent protein kinase type II subunit gamma (Homo sapiens) (UniProt Q13555). Briefly: Inhibition of CaMK2g Lys2 labeling site in human Huh-7 cell lysate at 1 uM by KiNativ Profiling analysis relative to control. The assay is classed as subcellular.
In assay [14] the target is 1-phosphatidylinositol 3-phosphate 5-kinase (Homo sapiens) (UniProt Q9Y2I7). Briefly: Inhibition of PIP5K3 ATP labeling site in human Huh-7 cell lysate at 1 uM by KiNativ Profiling analysis relative to control. The class given is subcellular.
Assay [15] concerns the target Cyclin-dependent kinase 10 (Homo sapiens) (UniProt Q15131). The assay is described as follows: Inhibition of CDK10 Lys2 labeling site in human Huh-7 cell lysate at 1 uM by KiNativ Profiling analysis relative to control. The assay is classed as subcellular.

Structures are written as SMILES. Calls of active or inactive are those of the source. No cut-off for these calls is given here.

Chain of Calcium/calmodulin-dependent protein kinase type II subunit gamma (Homo sapiens) (Q13555 whole entry): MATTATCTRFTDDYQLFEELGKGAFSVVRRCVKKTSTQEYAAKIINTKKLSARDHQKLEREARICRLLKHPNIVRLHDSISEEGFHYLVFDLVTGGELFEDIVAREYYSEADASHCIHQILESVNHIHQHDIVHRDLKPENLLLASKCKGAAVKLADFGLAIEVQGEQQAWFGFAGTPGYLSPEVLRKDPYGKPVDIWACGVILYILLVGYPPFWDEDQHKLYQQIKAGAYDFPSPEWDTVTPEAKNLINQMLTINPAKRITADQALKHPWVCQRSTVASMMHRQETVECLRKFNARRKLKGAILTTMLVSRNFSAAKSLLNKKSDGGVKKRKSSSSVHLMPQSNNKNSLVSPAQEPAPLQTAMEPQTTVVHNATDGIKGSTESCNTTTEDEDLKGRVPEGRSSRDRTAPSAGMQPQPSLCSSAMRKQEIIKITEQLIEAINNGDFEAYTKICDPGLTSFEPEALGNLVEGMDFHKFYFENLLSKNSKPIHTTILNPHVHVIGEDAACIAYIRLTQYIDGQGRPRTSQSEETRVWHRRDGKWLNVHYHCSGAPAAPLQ
Chain of Fibroblast growth factor receptor 3 (Homo sapiens), P22607 [G697C] (P22607 whole entry G697C): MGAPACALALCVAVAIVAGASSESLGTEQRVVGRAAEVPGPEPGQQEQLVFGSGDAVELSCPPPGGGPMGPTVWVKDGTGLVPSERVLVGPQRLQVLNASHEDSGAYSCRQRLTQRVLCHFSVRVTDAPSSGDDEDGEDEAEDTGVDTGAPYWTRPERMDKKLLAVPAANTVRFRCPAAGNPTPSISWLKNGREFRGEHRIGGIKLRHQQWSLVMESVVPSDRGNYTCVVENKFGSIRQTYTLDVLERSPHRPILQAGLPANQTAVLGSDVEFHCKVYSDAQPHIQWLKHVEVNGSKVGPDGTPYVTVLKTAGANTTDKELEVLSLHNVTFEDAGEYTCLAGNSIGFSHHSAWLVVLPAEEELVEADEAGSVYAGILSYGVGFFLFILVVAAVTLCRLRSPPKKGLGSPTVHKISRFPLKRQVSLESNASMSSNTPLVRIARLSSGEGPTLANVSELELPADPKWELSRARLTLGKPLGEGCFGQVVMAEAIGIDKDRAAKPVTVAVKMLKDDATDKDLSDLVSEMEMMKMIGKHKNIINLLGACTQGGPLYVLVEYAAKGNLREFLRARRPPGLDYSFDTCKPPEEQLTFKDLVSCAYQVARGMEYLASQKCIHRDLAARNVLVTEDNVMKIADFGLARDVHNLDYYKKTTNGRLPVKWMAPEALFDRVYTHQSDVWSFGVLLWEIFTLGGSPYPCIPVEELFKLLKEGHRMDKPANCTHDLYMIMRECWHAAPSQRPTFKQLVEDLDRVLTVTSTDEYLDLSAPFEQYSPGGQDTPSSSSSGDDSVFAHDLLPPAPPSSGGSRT
Chain of Rho-associated protein kinase 1 (Homo sapiens) (Q13464 2-1354 limits assumed): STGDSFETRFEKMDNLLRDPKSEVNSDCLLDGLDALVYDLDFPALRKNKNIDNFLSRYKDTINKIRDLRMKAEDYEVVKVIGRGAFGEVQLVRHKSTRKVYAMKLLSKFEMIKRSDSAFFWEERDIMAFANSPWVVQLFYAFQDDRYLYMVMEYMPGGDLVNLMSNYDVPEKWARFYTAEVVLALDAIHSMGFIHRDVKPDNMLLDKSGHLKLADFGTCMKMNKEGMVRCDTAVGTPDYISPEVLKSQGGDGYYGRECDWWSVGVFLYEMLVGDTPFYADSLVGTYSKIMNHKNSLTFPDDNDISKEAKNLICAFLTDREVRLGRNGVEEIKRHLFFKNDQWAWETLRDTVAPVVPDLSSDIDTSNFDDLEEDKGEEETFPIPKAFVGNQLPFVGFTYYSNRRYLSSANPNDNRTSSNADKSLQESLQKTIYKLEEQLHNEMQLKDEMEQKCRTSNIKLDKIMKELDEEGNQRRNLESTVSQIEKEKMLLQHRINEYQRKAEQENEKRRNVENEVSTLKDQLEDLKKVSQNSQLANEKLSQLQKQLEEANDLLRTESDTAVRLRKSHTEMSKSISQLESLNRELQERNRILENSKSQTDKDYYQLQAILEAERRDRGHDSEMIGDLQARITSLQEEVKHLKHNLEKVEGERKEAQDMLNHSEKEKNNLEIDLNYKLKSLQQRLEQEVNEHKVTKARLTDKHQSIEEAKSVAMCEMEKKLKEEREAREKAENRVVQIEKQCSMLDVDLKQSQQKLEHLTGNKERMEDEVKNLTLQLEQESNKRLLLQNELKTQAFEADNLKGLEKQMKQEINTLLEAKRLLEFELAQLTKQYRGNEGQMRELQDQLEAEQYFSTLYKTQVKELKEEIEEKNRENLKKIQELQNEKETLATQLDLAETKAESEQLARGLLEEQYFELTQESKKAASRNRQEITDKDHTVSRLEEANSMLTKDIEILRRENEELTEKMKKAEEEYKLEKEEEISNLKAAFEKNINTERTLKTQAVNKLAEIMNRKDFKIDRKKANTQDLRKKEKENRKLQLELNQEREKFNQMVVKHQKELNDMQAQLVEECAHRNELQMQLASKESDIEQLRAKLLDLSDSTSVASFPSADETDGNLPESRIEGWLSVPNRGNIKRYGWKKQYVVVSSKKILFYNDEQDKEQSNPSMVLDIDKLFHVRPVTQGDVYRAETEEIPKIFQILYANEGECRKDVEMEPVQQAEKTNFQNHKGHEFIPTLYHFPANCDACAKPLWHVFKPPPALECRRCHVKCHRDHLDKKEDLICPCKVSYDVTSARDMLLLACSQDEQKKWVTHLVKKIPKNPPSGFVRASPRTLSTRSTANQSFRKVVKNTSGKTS
Chain of Cyclin-dependent kinase-like 2 (Homo sapiens) (Q92772 whole entry, the tested form may be a part): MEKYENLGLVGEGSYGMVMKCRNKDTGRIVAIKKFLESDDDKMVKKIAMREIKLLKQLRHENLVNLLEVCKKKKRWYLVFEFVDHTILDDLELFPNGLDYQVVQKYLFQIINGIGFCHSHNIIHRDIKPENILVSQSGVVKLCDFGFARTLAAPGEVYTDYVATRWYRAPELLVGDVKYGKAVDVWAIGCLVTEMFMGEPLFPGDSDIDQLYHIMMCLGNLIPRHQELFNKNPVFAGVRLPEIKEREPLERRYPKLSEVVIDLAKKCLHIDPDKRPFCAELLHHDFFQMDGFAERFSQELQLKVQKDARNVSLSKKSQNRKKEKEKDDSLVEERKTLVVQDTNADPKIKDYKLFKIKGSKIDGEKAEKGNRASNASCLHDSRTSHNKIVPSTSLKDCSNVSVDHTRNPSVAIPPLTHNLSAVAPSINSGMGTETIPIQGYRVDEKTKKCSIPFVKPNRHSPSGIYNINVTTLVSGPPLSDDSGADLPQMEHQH
Chain of Cytoplasmic tyrosine-protein kinase BMX (Homo sapiens) (P51813 whole entry): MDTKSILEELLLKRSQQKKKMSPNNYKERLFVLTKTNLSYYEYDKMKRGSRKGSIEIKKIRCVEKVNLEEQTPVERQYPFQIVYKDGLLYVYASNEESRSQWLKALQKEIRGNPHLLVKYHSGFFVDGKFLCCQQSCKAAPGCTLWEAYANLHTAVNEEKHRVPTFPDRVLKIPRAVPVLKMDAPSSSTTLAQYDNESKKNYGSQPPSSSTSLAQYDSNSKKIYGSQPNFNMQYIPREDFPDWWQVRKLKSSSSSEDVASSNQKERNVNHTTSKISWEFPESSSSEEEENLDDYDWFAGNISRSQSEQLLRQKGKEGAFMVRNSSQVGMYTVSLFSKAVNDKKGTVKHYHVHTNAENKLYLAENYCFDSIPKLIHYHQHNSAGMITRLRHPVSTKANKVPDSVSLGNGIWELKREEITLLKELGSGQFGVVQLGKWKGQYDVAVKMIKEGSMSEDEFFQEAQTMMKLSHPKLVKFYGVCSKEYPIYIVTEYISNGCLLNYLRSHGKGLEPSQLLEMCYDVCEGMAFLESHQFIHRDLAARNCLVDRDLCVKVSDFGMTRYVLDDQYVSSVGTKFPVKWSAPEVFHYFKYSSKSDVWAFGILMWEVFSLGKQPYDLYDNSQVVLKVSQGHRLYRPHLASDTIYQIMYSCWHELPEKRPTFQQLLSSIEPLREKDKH
Chain of LIM domain kinase 2 (Homo sapiens) (P53671 whole entry, looked up, the tested form may be a part): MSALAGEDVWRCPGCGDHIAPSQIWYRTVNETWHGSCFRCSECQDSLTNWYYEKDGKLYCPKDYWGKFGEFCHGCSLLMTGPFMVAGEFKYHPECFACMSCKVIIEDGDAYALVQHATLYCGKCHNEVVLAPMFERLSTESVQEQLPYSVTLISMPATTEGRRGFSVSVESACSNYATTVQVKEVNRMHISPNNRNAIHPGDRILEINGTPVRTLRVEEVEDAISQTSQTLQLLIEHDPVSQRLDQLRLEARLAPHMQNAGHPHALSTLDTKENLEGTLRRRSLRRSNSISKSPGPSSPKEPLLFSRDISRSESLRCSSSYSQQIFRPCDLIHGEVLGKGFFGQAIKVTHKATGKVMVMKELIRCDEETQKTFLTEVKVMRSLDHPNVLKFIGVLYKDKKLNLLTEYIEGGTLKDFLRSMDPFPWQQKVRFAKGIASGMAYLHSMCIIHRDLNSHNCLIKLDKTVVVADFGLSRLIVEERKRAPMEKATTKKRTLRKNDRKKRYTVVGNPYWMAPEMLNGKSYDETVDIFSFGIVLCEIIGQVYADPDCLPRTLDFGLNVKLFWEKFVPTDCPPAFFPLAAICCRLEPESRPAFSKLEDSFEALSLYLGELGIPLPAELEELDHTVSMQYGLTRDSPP
Chain of Serine/threonine-protein kinase 32B (Homo sapiens) (Q9NY57 whole entry, the tested form may be a part): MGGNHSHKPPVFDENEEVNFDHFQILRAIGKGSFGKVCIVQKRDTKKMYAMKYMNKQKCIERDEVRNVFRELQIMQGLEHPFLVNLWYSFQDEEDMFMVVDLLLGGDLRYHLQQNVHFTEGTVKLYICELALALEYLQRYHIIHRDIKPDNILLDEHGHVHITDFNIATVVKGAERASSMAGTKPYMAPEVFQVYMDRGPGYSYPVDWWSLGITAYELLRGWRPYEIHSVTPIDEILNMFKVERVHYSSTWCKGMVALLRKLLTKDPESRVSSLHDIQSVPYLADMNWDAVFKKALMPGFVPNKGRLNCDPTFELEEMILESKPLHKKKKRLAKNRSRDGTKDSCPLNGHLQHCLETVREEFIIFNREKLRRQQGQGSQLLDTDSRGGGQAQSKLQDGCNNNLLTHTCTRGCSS

Usually residual activity stands for the activity still measured, relative to the control. Read a high residual activity as much activity left. The term inhibition denotes the relative decrease from the control value, in per cent. As for `CCN1CCN(Cc2ccc(NC(=O)c3ccc(C)c(/C=C/c4cnc5[nH]ccc5c4OC)c3)cc2C(F)(F)F)CC1`, the residual activity in assay [1] was determined as 4.2%; in assay [3], 100%; in assay [4] it was 23%; in assay [6], 1.6%. Also, the figures for the inhibition in [2] and in [5] were 4% and 81%, respectively.
For `CCN1CCN(Cc2ccc(NC(=O)c3ccc(C)c(Oc4ccnc5[nH]ccc45)c3)cc2C(F)(F)F)CC1`, the inhibition was 2.3% in assay [7], 25.2% in assay [8], -7.6% in assay [9] and above 99.5% in assay [10]. For the same molecule, the inhibition result in assay [11] and in [12] was “inactive” each time.
For `CNc1cc(Oc2cc(C(=O)Nc3cc(N4CCN(C)CC4)cc(C(F)(F)F)c3)ccc2C)ncn1`, the inhibition in assay [13] stood at 0.7%; in assay [14] it was 0.7%; in assay [15], 2.7%.

The values above are taken from ChEMBL document CHEMBL5696442, “Discovery of type II inhibitors of TGFβ-activated kinase 1 (TAK1) and mitogen-activated protein kinase kinase kinase kinase 2 (MAP4K2)” (J Med Chem, 2015).
